This sample holds only a part of the variants without activity.
B1: tRNA (parent)
chain: GUUCCGUUGGCGUAAUGGUAACGCGUCUCCCUCCUAAGGAGAAGACUGCGGGUUCGAGUCCCGUACGGAACG

Variants of: B1
Experiment: yeast fitness relative to wild type (ratio to wild type); higher = fitter; tRNA-Arg(CCU), competitive growth, 37 C, YPD
In short: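 Changes in genotype frequencies gave Darwinian fitness relative to wild type. Frequencies were read by 100-nucleotide paired-end sequencing of gene amplicons before and after pooled Saccharomyces cerevisiae strains, carrying tRNA-Arg(CCU) gene variants at the native locus, were competed in YPD at 37°C for 24 hours in six replicates. A genotype was kept only with ≥ 100 starting reads, and estimates < 0.5 were set to 0.5.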

Compared with G10C U13A C31A C55U, C24G A43G G63U U64A is higher in yeast fitness: at most 0.5 for the first, 0.577 for the second.

A15C A40C A70U and A43G A45U C46U A70U cannot be ordered by yeast fitness: at most 0.5 for the first, at most 0.5 for the second.

Going from A21G C33U to U32C C60G A69U, the yeast fitness falls from 0.73 to at most 0.5.

G10C A14U U19A C22U C62U and G6A A57C G58A cannot be ordered by yeast fitness: at most 0.5 for the first, at most 0.5 for the second.

Compared with A14C A15U A40C G48A, C4A G68A is higher in yeast fitness: at most 0.5 for the first, 0.962 for the second.

C31U A43C U54C A65C and C11A C33U U54C cannot be ordered by yeast fitness: at most 0.5 for the first, at most 0.5 for the second.

C33G C34U G38C and A20U G25A C60A A65U A70G cannot be ordered by yeast fitness: at most 0.5 for the first, at most 0.5 for the second.

C24G G48C C49U and A14U G56A G67A cannot be ordered by yeast fitness: at most 0.5 for the first, at most 0.5 for the second.

A15G U26G C30U A37C G39C C61G A69G and A20G G23C G38C cannot be ordered by yeast fitness: at most 0.5 for the first, at most 0.5 for the second.

Compared with A43U C46U, U3G U13C C33A A42U C55A is lower in yeast fitness: 0.952 for the first, 0.585 for the second.

Going from U28C A37G to G10C C29A A40U C55G G67C, the yeast fitness falls from 0.724 to at most 0.5.

Going from G10C C31G A45U G68C to A15G G39A, the yeast fitness rises from at most 0.5 to 0.959.

Compared with C24A C31U A42C, C11G C24G C55U A65U is lower in yeast fitness: 0.529 for the first, at most 0.5 for the second.

Going from G10C C22U G52A to C24G G58A, the yeast fitness rises from at most 0.5 to 0.675.

Going from U2A U16A G56C A57G C62U to A37C A43U, the yeast fitness rises from at most 0.5 to 0.992.

Compared with U8A C27A U47C, U3A C5A G6C A15G U16A U26G is lower in yeast fitness: 0.558 for the first, 0.512 for the second.

Compared with G10A G41A C60G A65G, C5G G9A A65C is higher in yeast fitness: 0.529 for the first, 0.596 for the second.

C4G U28A C33G and C4A U35C U64G cannot be ordered by yeast fitness: at most 0.5 for the first, at most 0.5 for the second.

Compared with C11G U32G C33U A37U A65G, U7C G12A U13C U26C C61U G63A is lower in yeast fitness: 0.627 for the first, 0.596 for the second.

Compared with U7G C27A A36C A42U, C5U A20U G23C C31U U54C is lower in yeast fitness: 0.532 for the first, at most 0.5 for the second.

Compared with C5A C62G, A40U C49G is higher in yeast fitness: 0.778 for the first, 0.811 for the second.

Going from C5G A14C C29A C31G U54G to A14G C29U G41A U54G A69U, the yeast fitness rises from at most 0.5 to 0.621.

Going from A14C C66U to C11G A37C A42G, the yeast fitness falls from 0.657 to at most 0.5.

G9C A14G C49G and U19A A36U C61U cannot be ordered by yeast fitness: at most 0.5 for the first, at most 0.5 for the second.

First: U16C C46A
Second: G25C A65C
The yeast fitness of the first is lower: 1.02 for the first, 1.03 for the second.

First: C27G C46U U54C
Second: G23A A42C C60U C61G
The yeast fitness of the first is higher: 0.738 for the first, at most 0.5 for the second.

Compared with C11U U26A C34G, A37C A45G C49G is lower in yeast fitness: 0.607 for the first, 0.578 for the second.

Compared with C29A A37U C49A, C4U C62A is higher in yeast fitness: at most 0.5 for the first, 0.85 for the second.

Going from C27U U47C A69U to C4A C22U C24A C29A A36C G52A U53A, the yeast fitness falls from 0.838 to at most 0.5.

Going from C24U A43U U47G G67A to C5A C30A, the yeast fitness rises from 0.53 to 0.767.

Compared with C4A A37C A42C, U3C G68A is higher in yeast fitness: 0.506 for the first, 0.866 for the second.

C5G G41C U47G and C11A C24U G56A G67C A70G cannot be ordered by yeast fitness: at most 0.5 for the first, at most 0.5 for the second.

First: U19C C22U G44C
Second: C30U G38C
The yeast fitness of the first is lower: 0.551 for the first, 0.66 for the second.

Compared with U2G G9C G12A A42C C46A A65U, G25A C30G A57G is higher in yeast fitness: 0.577 for the first, 0.582 for the second.

First: C5G G44C G67U
Second: G10C G12A
The yeast fitness of the first is higher: 1.02 for the first, 0.757 for the second.

Compared with U16C U35A, U13C C61G is lower in yeast fitness: 0.74 for the first, 0.609 for the second.

First: C29A A43U
Second: U16A G23C C29G G50A A65G
The yeast fitness of the first is lower: 0.585 for the first, 0.751 for the second.

First: G44A G68U
Second: C22A C24G
The yeast fitness of the first is higher: 0.696 for the first, 0.507 for the second.

Compared with G25A U32C G41A G56A, A15U G25A G44C G52A is lower in yeast fitness: 0.553 for the first, at most 0.5 for the second.

Compared with A14C G25A C33G A36U A45G G52C A70C, C29A A40U A45C C49A A57G is higher in yeast fitness: 0.556 for the first, 0.574 for the second.

Compared with G6A A37G G51C C61U, A57G G67C is higher in yeast fitness: 0.528 for the first, 0.932 for the second.

Going from A14U G58A to C24U C60G C66G, the yeast fitness falls from 0.629 to at most 0.5.

U2C U13G G67U and C5A G10A C49A cannot be ordered by yeast fitness: at most 0.5 for the first, at most 0.5 for the second.

A14C A15C C27U C29A C34G G39A G50C and C4G U8C A15C C31A A36U A37C C60A A65G A69G cannot be ordered by yeast fitness: at most 0.5 for the first, at most 0.5 for the second.

C22G A37C U54C and A21U C33G G58A C66U cannot be ordered by yeast fitness: at most 0.5 for the first, at most 0.5 for the second.

First: U16A G23A C29U C34G
Second: U35C C61A G67C
The yeast fitness of the first is higher: 0.734 for the first, at most 0.5 for the second.

First: G41C G63A
Second: C5U A45C
The yeast fitness of the first is lower: 0.852 for the first, 1.06 for the second.

C11U U35A G38A C55A C61G and C4A C34U G51C A57C cannot be ordered by yeast fitness: at most 0.5 for the first, at most 0.5 for the second.

Compared with G9A C22U A43G U64A, A15U C46A is higher in yeast fitness: at most 0.5 for the first, 0.719 for the second.

C11U A14U C24G C55U and C4G C5G U13C U28G cannot be ordered by yeast fitness: at most 0.5 for the first, at most 0.5 for the second.

First: C22G A43G A70U
Second: C22G C27A C49U C55U G58U
The yeast fitness of the first is higher: 0.683 for the first, at most 0.5 for the second.

U8A G9A C24G A69G and U19A A43G A57C A65U cannot be ordered by yeast fitness: at most 0.5 for the first, at most 0.5 for the second.

C11U C22G C29G G41A U54A and C4A C30G A40U C60G G63C cannot be ordered by yeast fitness: at most 0.5 for the first, at most 0.5 for the second.

Going from A15G C61U A65U C66U to C5G C22G G56A, the yeast fitness rises from at most 0.5 to 0.788.

C5G C30U G44C and U2A C4A C34A A43C C46U cannot be ordered by yeast fitness: at most 0.5 for the first, at most 0.5 for the second.

Going from U16C C55U G67A to G10C C46G, the yeast fitness rises from 0.528 to 0.708.

C5U C11G C24U A42C G67A and G9A G18C G39C A69U cannot be ordered by yeast fitness: at most 0.5 for the first, at most 0.5 for the second.

G18U U26A A69U and C11U U16C C24U A42C G56C A65C cannot be ordered by yeast fitness: at most 0.5 for the first, at most 0.5 for the second.

A15C C24G A40U G44A and C29A U54G cannot be ordered by yeast fitness: at most 0.5 for the first, at most 0.5 for the second.

Going from C31A G48C to C5G U16C C33U C66A, the yeast fitness falls from 0.661 to at most 0.5.

Going from G23A C46U U59C to A14U A15C C31A, the yeast fitness falls from 0.587 to at most 0.5.

Going from A15G U64C to C11U U47C G67A, the yeast fitness falls from 0.976 to 0.783.

First: C11G U26A C31A G44C C62A
Second: C5A C11G
The yeast fitness of the first is lower: at most 0.5 for the first, 0.657 for the second.

First: U8C C22A U47A
Second: U7G U8A A14G
The yeast fitness of the first is lower: at most 0.5 for the first, 0.525 for the second.

Going from U7A G68C to C11A C62A A65C, the yeast fitness falls from 0.811 to at most 0.5.

Going from C34G G68C to U3A A15G U35C G52A, the yeast fitness falls from 0.603 to 0.525.

First: C4G G58A G67U A69C
Second: U2G G6A C55U
The yeast fitness of the first is higher: 0.542 for the first, at most 0.5 for the second.

Compared with C33U A42G, G10C A15U A37U is lower in yeast fitness: 0.622 for the first, at most 0.5 for the second.

First: C33G G39A C49G U54A
Second: U28C G48A C61G
The yeast fitness of the first is lower: at most 0.5 for the first, 0.548 for the second.

First: A20G A42C C61U
Second: A15G C30G A42C A43C C46G
The yeast fitness of the first is higher: 0.573 for the first, at most 0.5 for the second.

Compared with C11A C22G U53C C66U, G12C U35G G58A G67A is higher in yeast fitness: at most 0.5 for the first, 0.706 for the second.

Going from A14G U59G to A21G A40U, the yeast fitness rises from 0.774 to 0.914.

First: U3C C4U A70U
Second: G9C A40C G51C U64C
The yeast fitness of the first is higher: 0.841 for the first, 0.79 for the second.

First: C5U A43U C49U C61A C66U
Second: C11U G17C A21U
The yeast fitness of the first is lower: at most 0.5 for the first, 0.541 for the second.

Compared with C31A C62U, C4A C31U U35C is lower in yeast fitness: 0.944 for the first, at most 0.5 for the second.

A36U G52A C60A and U8C C29U G39C A40U cannot be ordered by yeast fitness: at most 0.5 for the first, at most 0.5 for the second.

Compared with A42U C66A, G23A C55U is lower in yeast fitness: 0.702 for the first, 0.625 for the second.

Compared with A43G C46U A70G, C29A G51A is lower in yeast fitness: 1.04 for the first, 0.544 for the second.

G6A C22U U35C C55A C66U and U7C A14C A21C C46A cannot be ordered by yeast fitness: at most 0.5 for the first, at most 0.5 for the second.

Going from A14G G58C to U2A C49G, the yeast fitness falls from 0.989 to 0.812.

First: G25A U64C
Second: C61G A69C
The yeast fitness of the first is higher: 0.902 for the first, 0.748 for the second.

Compared with C4U C5U G48A G51C, G10C C11U C49A is higher in yeast fitness: at most 0.5 for the first, 0.562 for the second.

First: C11U A37U C60U
Second: U28C A69U
The yeast fitness of the first is lower: 0.539 for the first, 0.893 for the second.

In the case of G39A U47A, the yeast fitness is reported as 0.89.

Reference: the RNAGym collection of RNA variant scans (doi:10.1126/science.aae0568)
